# Source: PubChem
# This is a sample that favours compounds with a hit; in the whole collection about 1.9% have one here.
# M4 antag: blocks acetylcholine activation of human M4 receptor. P08173. CHO-hM4 cells, ACh EC80, Fluo-8 calcium fluorescence. inhibition, % at 3 µM. hit rate 0.73% among 360,000. AID 624125;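 active = inhibition above its plate's cutoff, the mean inhibition of sample wells plus 3 SD, cut at about 27% in these data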
# Target sequence (P08173 whole entry, looked up): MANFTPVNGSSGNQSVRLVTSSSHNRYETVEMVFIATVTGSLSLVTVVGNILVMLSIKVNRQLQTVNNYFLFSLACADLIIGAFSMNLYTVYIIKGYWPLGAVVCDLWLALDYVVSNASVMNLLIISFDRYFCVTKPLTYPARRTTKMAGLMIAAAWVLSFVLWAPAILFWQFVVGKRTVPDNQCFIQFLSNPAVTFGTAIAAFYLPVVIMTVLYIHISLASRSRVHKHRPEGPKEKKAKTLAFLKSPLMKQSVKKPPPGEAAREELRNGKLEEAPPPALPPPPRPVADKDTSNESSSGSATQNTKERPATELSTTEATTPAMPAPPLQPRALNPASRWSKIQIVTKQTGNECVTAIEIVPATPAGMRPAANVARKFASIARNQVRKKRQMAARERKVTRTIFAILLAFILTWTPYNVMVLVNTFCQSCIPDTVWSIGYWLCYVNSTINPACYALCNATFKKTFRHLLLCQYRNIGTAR
# M5 ag: agonists of human muscarinic M5 receptor (CHRM5). P08912. CHO-K1 hM5 cells, Fluo-8 calcium fluorescence; 0% DMSO wells, 100% maximal acetylcholine response. activation, % at 3 µM. hit rate 0.19% among 360,000;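 active = activation above the run's mean over test compounds plus 3 SD, cut at about 23% in these data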;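 also: signal is peak over basal fluorescence ratio across the kinetic read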
# CHRM4 PAM: potentiates acetylcholine response at human M4 receptor. AID 624126. hit rate 0.4% among 360,000. CHO-K1 hM4/Gqi5, Fluo-8 calcium fluorescence, ACh EC20; 0% = ACh EC20, 100% = maximal ACh. P08173. activation, % at 3 µM;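 active = activation above its plate's cutoff, the mean activation of sample wells plus 3 SD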
# CHRM5 PAM: potentiates acetylcholine response at human M5 receptor. hit rate 0.3% among 360,000. CHO-K1 hM5, Fluo-8 calcium, ACh EC20 PAM; 0% = ACh EC20, 100% = ACh EC100. activation, % at 3 µM;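 active = activation above the run cutoff, the mean activation of all test compounds plus 3 SD, cut at about 18% in these data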
#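 System: CHO-K1 hM5 cells. Reagent: acetylcholine, EC20 level. Compound dosing: single dose, 3 µM nominal final test concentration. Timing: Post-acetylcholine fluorescence recording 140 s. Detection: Fluo-8 calcium fluorescence. Read-out: % activation, ACh-normalized. Benchmarks: ACh EC20 and EC100 wells. Repeats: singlicate, one well per test compound.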
# CHRM4 agonist: agonists of human muscarinic M4 receptor (CHRM4); CHO-K1 hM4/Gqi5, Fluo-8 calcium fluorescence; vehicle 0%, full acetylcholine response 100%; activation, % at 3 µM; hit rate 0.14% among 360,000;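 active = activation above the run mean over all test wells plus 3 SD, cut at about 32% in these data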;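 also: peak over basal fluorescence ratio per well then scaled between controls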
# M5 antag: CHRM5 antagonism in calcium assay; P08912; CHO-hM5 cells, Fluo-8 calcium fluorescence, ACh EC80; inhibition, % at 3 µM; hit rate 0.59% among 360,000; AID 624040;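 active = inhibition above a per-plate cutoff, the mean of that plate's test compounds plus 3 SD, cut at about 27% in these data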
# Numbers stand for hits; – = inactive.
SMILES,M4 antag,M5 ag,CHRM4 PAM,CHRM5 PAM,CHRM4 agonist,M5 antag
COc1ccc(CN(C)C(=O)c2cc(S(=O)(=O)Nc3ccccc3F)ccc2C)c(OC)c1,–,–,–,–,–,–
Cc1ccc(/C(CSc2nccn2-c2ncc(C(F)(F)F)cc2Cl)=N\O)cc1,–,–,–,–,–,–
CCOC(=O)c1[nH]c2ccc(OC)cc2c1C,–,–,–,–,–,32
CC[C@H](C)[C@H](NS(=O)(=O)c1ccc(C)cc1)C(=O)N1CCC(C(=O)N[C@H](C(=O)O)C(C)C)CC1,–,–,–,20,–,–
CCN(C(=O)COC(=O)c1ccccc1Oc1ccccc1)c1c(N)n(Cc2ccccc2)c(=O)[nH]c1=O,–,–,24.8,–,–,–
Cc1ccc2c(C)c(C(=O)Nc3ccc(S(N)(=O)=O)cc3)oc2c1C,–,–,–,27,–,–
Cc1ccc(NC2SC(=O)N(Cc3cccc(C(=O)O)c3)C2=O)cc1 (centres undefined),–,–,–,23,–,–
O=C(NC(=S)Nn1cnc2c(cnn2-c2ccccc2)c1=O)c1ccccc1,–,–,–,–,–,–
COc1cc(C#Cc2c(-c3cncn3C)n(C)c3ccc(-c4ccc(CN5CCOCC5)cc4)cc23)cc(OC)c1,29.8,–,–,–,–,–
Cc1c2cnn(CC(=O)NCCCN3CCCCC3)c(=O)c2c(C)n1Cc1ccccc1,–,–,–,–,–,–
Clc1ccc2c(c1)-c1[nH]ncc1CS2,–,–,–,–,–,–
CC[N+]1(CC(O)COC2CC(C)CC(C)(C)C2)CCOCC1 (centres undefined),29,–,–,–,–,–
COc1ccc2[nH]c(=O)c(CN(Cc3cccs3)S(=O)(=O)c3c(C)ccc4nsnc34)cc2c1,32,–,–,–,–,–
O=C(COC(=O)/C=C/c1ccccc1)NC1CCCCC1,–,–,–,–,–,–
Cc1ccc(C(C(=O)NCC2CCCO2)N(C(=O)c2snc(C(N)=O)c2N)c2ccc(C)c(C)c2)o1 (centres undefined),–,–,–,–,–,–
CC(=O)N1CCCN(Cc2cn(-c3cccc(C)c3)nc2-c2cccc(F)c2)CC1,–,–,–,–,–,–
O=C(NCCCn1ccnc1)C(=O)NC1CCCCC1,–,–,–,19,–,–
Cc1c(NS(=O)(=O)c2cccc(C(=O)N3CCC(C(N)=O)CC3)c2)c(=O)n(-c2ccccc2)n1C,–,–,32.2,–,–,–
Cc1nc(-c2cccc(NC(=O)c3ccc(Br)o3)c2)cs1,–,–,–,–,–,26.9
COc1ccc(NC(=O)/C(C#N)=C\c2ccc(N3CCOCC3)o2)cc1,–,120,–,–,37,39
CCOc1ccc(/C=C/C(=O)Nc2ccccc2C(F)(F)F)cc1,–,–,–,–,–,–
Cc1nc(NS(=O)(=O)c2ccccc2)sc1NC(=O)OCCN(C)C,–,27,–,–,–,–
CN(C)c1ccc(/C=C/c2nc3ccccc3c(=O)n2-c2ccc(C(=O)O)cc2)cc1,–,25.5,–,–,54.9,–
C/C(=N\NC(=O)COc1ccc(C)cc1C(C)C)c1ccc(-n2ccnc2)cc1,47.9,–,–,–,–,–
COCCn1c(SCC(=O)Nc2ccc(NC(=O)c3ccco3)c(OC)c2)nc2ccccc2c1=O,–,–,20.0,–,–,–
SMILES,M4 antag,M5 ag,CHRM4 PAM,CHRM5 PAM,CHRM4 agonist,M5 antag
CCOC(=O)C1(Cc2ccc(Cl)cc2)CCN(C(C)Cc2ccc(O)c(OC)c2)CC1 (centres undefined),–,–,–,–,–,30
CC1CCC(C(C)C)C(OC(=O)C[n+]2cc(-c3ccc(Cl)cc3)n3c2CCC3)C1 (centres undefined),29,–,–,–,–,53
O=C(N/C(=C\c1cccc([N+](=O)[O-])c1)C(=O)N1CCOCC1)c1ccc([N+](=O)[O-])cc1,–,–,–,–,–,–
CC(C)c1ccc(CNC(=O)C(=O)Nc2nccs2)cc1,–,–,–,–,–,–
Cc1ccc(NS(=O)(=O)c2c(C)[nH]c(C)c2C(=O)N2CCCC2)cc1Cl,–,–,–,32.2,–,–
C=CCOc1ccc(/C=N/N2C(=O)C(CC(=O)Nc3ccc(F)cc3F)SC2=NC)cc1 (centres undefined),–,–,–,–,–,–
CC(C)(C)c1ccc(OCCOc2ccc(C(C)(C)C)cc2NC=O)c(NC=O)c1,31,–,–,–,–,28
CCN(CC)S(=O)(=O)c1ccc(N2CCOCC2)c(NC(=O)c2[nH]c(C)c(C(C)=O)c2C)c1,–,–,28.9,–,–,–
CC1CCCC(NC(=O)C2N(CCCN3CCCC3)C(=O)C3C(C(=O)Nc4ccc(Cl)cc4)C4C=CC32O4)C1C (centres undefined),–,–,–,–,–,–
NC(=O)N1N=C2/C(=C/c3ccccc3)CCCC2C1c1ccccc1 (centres undefined),–,–,–,–,–,–
COc1ccc(C(=O)OCC[N+]2(C)CCOCC2)cc1,–,–,–,–,–,–
O=C(Cc1n[nH]c(=O)c2ccccc12)OCC(=O)c1ccc2c(c1)OCCO2,–,–,–,–,–,–
COCCNS(=O)(=O)c1ccc(-c2ccc(Cl)cc2)cc1,–,–,–,21,–,–
Cc1cc(C)c(OCCOCCN2CCCC2)c(C)c1,–,–,–,–,–,–
CSc1ncnc2c1ncn2CCCNCc1ccccn1,–,–,–,–,–,–
COCCCNC(=O)C[C@H]1C[C@H](C(=O)N2CCOCC2)[C@@]2(C)c3[nH]c4cc(CCC(=O)N(C)C)ccc4c3CCN2C1=O,–,–,–,–,–,–
CCNC(=O)C[C@@H]1CC[C@@H]2NC[C@@H](O)COC[C@H]2O1,–,–,–,–,–,–
Nn1c(COc2ccccc2F)nnc1SCC(=O)NC1CCCC1,–,–,–,–,–,–
CC1=CC(=O)C(C(C)C)=C/C1=N/OS(=O)(=O)c1ccccc1,78.9,–,–,–,–,50.6
Cc1ccc(NC(=O)C(NS(=O)(=O)c2cccc3nsnc23)C(C)C)nc1 (centres undefined),–,–,–,–,–,–
CCOC(=O)N1CCN(C(=O)COC(=O)C2CCN(S(=O)(=O)c3c(C)c(C)cc(C)c3C)CC2)CC1,–,–,–,–,–,–
CC(Sc1ccc(S(=O)(=O)N2CCCCCC2)cn1)C(N)=O (centres undefined),–,–,–,–,–,–
